Results as given in ChEMBL document CHEMBL5143731, “N-Acylamino Saccharin as an Emerging Cysteine-Directed Covalent Warhead and Its Application in the Identification of Novel FBPase Inhibitors toward Glucose Reduction” (J Med Chem, 2022).
Activity calls are given as the source filed them. No cut-off for these calls is given here.

Key:
[1] = Half life of the compound in buffer; type: physicochemical
In short: (§1)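 Electrophile (20 μmol) incubated at 37 °C either in pH 7.4 buffer, or in DMSO-d6/D2O (5:1), with or without glutathione. Decay followed by 1H NMR kinetics. First-order rate constant kpseudo-1st taken from ln[electrophile] versus time; t1/2 = 0.693/(60×k), in min.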

[2] = Half life of the compound in DMSO; type: physicochemical; in short: as §1
[3] = Half life of the compound in GSH; type: physicochemical; details: GSH (glutathione); in short: as §1
[4] = target: T1, Fructose-1,6-bisphosphatase 1 (Homo sapiens) (UniProt P09467); test: Binding affinity to ABPP-labeled FBPase (unknown origin) by silver staining based streptavidin blotting; details: dose 2-10 µM, DDE = dose-dependent effect
T1 sequence (whole entry): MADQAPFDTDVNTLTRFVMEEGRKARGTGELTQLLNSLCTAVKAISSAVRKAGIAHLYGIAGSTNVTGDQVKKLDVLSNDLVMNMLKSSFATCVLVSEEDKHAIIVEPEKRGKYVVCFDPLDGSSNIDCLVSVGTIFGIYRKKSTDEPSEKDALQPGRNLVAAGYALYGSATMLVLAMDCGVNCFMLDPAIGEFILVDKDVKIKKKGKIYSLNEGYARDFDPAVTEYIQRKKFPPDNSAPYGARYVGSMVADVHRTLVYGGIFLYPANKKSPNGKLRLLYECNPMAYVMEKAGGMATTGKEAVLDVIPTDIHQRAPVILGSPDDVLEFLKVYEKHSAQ
In short: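 LO2 cell lysate (2 mg/mL protein, RPMI-1640/10% FBS cultures lysed at 70−80% confluence) or purified FBPase labelled with a series of alkyne probe concentrations, 37 °C, 2 h. CuAAC with 0.5 mM each of biotin-PEG3-azide, ascorbate, THPTA and CuSO4, 37 °C, 1 h. Samples run on 10% SDS-PAGE, then silver staining and streptavidin-HRP blot with ECL detection.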

[5] = target: T1, Fructose-1,6-bisphosphatase 1 (Homo sapiens); test: Binding affinity to ABPP-labeled FBPase (unknown origin) at 2 to 8 uM by silver staining based streptavidin blotting; details: dose 2-8 µM
In short: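 LO2 lysate (2 mg/mL) treated with 2−8 μM alkyne probe, 37 °C, 2 h. Click-biotinylated by CuAAC (0.5 mM reagents, 1 h, 37 °C), resolved by 10% SDS-PAGE. Probed by silver stain and streptavidin-HRP blot; labelled bands near 35 kDa read. 2 μM iodoacetamide alkyne served as the reference.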

[6] = target: T2, Fructose-1,6-bisphosphatase 1 (Homo sapiens, UniProt P09467); test: Inhibition of human FBPase expressed Escherichia coli BL21 in by malachite green dye based spectrophotometry
T2 sequence (P09467 whole entry): T1 sequence (whole entry)
In short: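 His-tagged human liver FBPase expressed in E. coli BL21(DE3) and purified by Ni affinity. Phosphate released from FBP complexed with ammonium molybdate/malachite green and read at 620 nm against a KH2PO4 standard curve (2−60 μM). Initial rates at saturating substrate, fixed effector and varied inhibitor fitted to the Hill equation for IC50.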

Homo sapiens [7] = species: Homo sapiens; test: Selectivity ratio of IC50 for human FBPase to IC50 for recombinant ALDOA (unknown origin)
In short: (§2)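 Aldolase (ALDOA/B/C) IC50 by NADH-coupled assay: enzyme plus serial compound dilutions, 0.41 mM NADH and TPI in 0.1 M Tris pH 7.4/0.2 M K-acetate, 3 min at 37 °C. Started with FBP and […], A340 read every 30 s for 6 min. Ratios against the FBPase IC50 from malachite green phosphate assay (620 nm).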

Homo sapiens [8] = species: Homo sapiens; test: Selectivity ratio of IC50 for human FBPase to IC50 for recombinant ALDOB (unknown origin); in short: as §2
Homo sapiens [9] = species: Homo sapiens; test: Selectivity ratio of IC50 for human FBPase to IC50 for recombinant ALDOC (unknown origin); in short: as §2
Homo sapiens [10] = species: Homo sapiens; test: Selectivity ratio of IC50 for human FBPase to IC50 for human GAPDH
In short: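 Recombinant human GAPDH (His-tag, E. coli; 0.1 mg/mL final) preincubated 30 min with compound in 10 mM sodium pyrophosphate pH 8.5 at 37 °C. Started with arsenate, 4 mM NAD+ and 12 mM G3P; A340 at 4 min. Ratio taken against FBPase IC50 from the malachite green phosphate-release assay.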

[11] = AUCt in 12 hrs fasted ICR mouse at 30 mg/kg, ip measured after 24 hrs by LC-MS/MS analysis; details: in vivo
in vivo [12] = details: ICR, mouse, ip, 30 mg/kg
in vivo [13] = details: ICR, mouse, ip, 30 mg/kg; remark: listed apart in the source
in vivo [14] = details: ICR, mouse, ip, 30 mg/kg; remark: listed apart in the source
[15] = target: T3, Tyrosine-protein kinase JAK3 (Homo sapiens) (UniProt P52333); test: Inhibition of JAK3 (unknown origin) at 300 uM measured after 40 mins in presence of ATP by luminescence assay relative to control
T3 sequence (whole entry): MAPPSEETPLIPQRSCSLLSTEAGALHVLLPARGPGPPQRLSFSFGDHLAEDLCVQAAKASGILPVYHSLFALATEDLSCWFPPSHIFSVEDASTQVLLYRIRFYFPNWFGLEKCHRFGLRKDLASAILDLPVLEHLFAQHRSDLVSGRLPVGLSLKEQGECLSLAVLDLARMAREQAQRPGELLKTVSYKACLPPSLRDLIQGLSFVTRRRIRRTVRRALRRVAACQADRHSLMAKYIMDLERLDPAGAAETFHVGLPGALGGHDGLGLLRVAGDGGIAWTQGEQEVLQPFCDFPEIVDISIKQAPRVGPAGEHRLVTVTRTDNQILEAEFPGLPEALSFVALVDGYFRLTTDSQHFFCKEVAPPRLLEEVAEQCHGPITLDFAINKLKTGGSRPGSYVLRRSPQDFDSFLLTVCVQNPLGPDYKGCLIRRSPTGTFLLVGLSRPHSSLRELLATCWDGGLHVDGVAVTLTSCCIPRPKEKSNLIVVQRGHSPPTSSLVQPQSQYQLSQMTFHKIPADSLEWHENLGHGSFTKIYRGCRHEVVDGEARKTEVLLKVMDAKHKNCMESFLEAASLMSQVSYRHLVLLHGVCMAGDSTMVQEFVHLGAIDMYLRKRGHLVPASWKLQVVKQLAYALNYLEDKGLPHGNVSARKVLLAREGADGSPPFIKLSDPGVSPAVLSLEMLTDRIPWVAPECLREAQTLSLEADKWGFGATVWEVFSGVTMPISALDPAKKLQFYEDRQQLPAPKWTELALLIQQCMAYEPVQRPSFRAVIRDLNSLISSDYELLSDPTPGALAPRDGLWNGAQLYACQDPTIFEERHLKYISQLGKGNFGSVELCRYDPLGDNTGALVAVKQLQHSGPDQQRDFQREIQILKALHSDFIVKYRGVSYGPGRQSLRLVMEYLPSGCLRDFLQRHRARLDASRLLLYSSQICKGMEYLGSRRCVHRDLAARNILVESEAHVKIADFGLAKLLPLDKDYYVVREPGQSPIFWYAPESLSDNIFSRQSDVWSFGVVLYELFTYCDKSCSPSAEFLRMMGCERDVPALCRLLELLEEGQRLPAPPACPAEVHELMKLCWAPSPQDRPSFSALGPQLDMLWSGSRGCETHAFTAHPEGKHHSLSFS
In short: (§3)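 Kinase reaction (50 μL): 40 mM Tris pH 7.4, 10 mM MgCl2, 0.1 mg/mL BSA, 1 mM DTT, 10 μM ATP, kinase and substrate, with 1% final DMSO. Run 40 min at 30 °C. Residual ATP read by Kinase-Glo Plus luminescence, inversely related to kinase activity.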

[16] = target: Epidermal growth factor receptor (Homo sapiens) (UniProt P00533); test: Inhibition of EGFR (unknown origin) at 300 uM measured after 40 mins in presence of ATP by luminescence assay relative to control; in short: as §3
Chain of Epidermal growth factor receptor (Homo sapiens) (P00533 whole entry): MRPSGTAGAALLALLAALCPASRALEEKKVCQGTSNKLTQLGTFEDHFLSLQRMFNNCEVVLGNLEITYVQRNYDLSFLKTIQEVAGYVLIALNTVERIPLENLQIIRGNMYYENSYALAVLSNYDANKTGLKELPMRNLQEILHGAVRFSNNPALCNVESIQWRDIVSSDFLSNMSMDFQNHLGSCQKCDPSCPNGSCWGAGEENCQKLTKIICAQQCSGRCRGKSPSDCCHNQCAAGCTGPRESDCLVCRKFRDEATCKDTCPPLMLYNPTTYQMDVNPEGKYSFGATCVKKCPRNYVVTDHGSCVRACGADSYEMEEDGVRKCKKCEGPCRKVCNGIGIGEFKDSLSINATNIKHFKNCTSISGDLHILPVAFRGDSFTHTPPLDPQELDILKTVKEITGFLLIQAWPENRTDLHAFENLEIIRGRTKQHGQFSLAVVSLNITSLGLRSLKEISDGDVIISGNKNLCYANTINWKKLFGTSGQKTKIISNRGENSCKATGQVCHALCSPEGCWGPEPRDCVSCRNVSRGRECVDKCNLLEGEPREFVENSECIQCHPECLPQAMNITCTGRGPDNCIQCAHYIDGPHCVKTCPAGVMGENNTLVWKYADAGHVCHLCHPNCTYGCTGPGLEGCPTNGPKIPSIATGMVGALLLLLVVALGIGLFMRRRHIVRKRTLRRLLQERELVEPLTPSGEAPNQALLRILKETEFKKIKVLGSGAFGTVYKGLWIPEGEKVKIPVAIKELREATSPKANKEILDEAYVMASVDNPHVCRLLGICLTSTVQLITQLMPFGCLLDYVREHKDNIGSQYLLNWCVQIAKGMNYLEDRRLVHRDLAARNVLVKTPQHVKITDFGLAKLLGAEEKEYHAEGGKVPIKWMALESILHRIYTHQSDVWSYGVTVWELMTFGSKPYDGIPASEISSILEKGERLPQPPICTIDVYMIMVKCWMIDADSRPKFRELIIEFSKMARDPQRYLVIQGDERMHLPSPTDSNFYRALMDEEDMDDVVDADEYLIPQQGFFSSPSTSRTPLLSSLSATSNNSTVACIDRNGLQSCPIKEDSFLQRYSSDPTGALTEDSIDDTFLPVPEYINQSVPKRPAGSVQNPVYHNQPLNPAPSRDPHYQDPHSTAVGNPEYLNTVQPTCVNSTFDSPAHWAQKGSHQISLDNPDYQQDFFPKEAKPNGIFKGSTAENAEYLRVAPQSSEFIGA

[17] = target: Tyrosine-protein kinase BTK (Homo sapiens) (UniProt Q06187); test: Inhibition of BTK (unknown origin) at 300 uM measured after 40 mins in presence of ATP by luminescence assay relative to control; in short: as §3
Chain of Tyrosine-protein kinase BTK (Homo sapiens) (Q06187 whole entry): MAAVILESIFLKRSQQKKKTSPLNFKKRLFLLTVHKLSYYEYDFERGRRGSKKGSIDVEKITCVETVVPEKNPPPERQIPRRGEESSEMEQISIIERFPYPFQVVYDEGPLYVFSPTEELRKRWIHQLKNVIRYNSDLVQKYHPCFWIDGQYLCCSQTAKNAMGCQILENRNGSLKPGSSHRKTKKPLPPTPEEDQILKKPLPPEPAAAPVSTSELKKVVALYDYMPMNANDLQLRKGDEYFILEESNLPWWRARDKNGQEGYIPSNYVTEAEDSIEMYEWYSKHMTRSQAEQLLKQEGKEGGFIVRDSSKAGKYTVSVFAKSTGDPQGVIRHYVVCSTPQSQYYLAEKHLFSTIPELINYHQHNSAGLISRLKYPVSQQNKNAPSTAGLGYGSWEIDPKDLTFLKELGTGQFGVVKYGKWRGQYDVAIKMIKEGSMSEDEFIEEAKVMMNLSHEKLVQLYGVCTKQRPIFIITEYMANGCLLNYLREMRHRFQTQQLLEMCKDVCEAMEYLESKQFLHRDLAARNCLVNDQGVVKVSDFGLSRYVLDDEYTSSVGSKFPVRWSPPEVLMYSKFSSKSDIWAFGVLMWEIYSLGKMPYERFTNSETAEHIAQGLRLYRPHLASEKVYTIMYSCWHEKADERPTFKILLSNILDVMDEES

Compound | half-life [1] [h] | half-life [2] [h] | half-life [3] [h] | further results
O=C(NCc1cccc(Br)c1)N1C(=O)c2ccccc2S1(=O)=O | > 167 | > 167 | 0.492 | 
COc1ccc(CNC(=O)N2C(=O)c3ccccc3S2(=O)=O)cc1 |  |  | 0.187 | 
O=C(c1ccccc1)N1Cc2ccccc2C1=O | > 167 | > 167 | > 167 | 
O=C(NCc1ccc(C(F)(F)F)cc1)N1C(=O)c2ccccc2S1(=O)=O | > 167 | > 167 | 0.212 | 
O=C(OCc1ccccc1)N1C(=O)c2ccccc2S1(=O)=O | > 167 | > 167 | < 0.0167 | 
O=C(NCCc1ccccc1)N1C(=O)c2ccccc2S1(=O)=O | > 167 | > 167 | 0.56 | 
C#Cc1ccc(CNC(=O)N2C(=O)c3ccccc3S2(=O)=O)cc1 |  |  |  | Activity [4]: Dde; Activity [5]: Active
O=C(Oc1ccccc1)N1C(=O)c2ccccc2S1(=O)=O | > 167 | 3.04 |  | 
O=C(NCc1ccccc1F)N1C(=O)c2ccccc2S1(=O)=O | > 167 | > 167 | 0.598 | IC50 [6]: 4.2 µM; Ratio IC50 (Homo sapiens [7]): > 25; Ratio IC50 (Homo sapiens [8]): > 25; Ratio IC50 (Homo sapiens [9]): > 25; Ratio IC50 (Homo sapiens [10]): 16.3
O=C(NCC1CCCCC1)N1C(=O)c2ccccc2S1(=O)=O | > 167 | > 167 | 0.963 | IC50 [6]: 16.4 µM
O=C(NCc1ccccc1C(F)(F)F)N1C(=O)c2ccccc2S1(=O)=O | > 167 | > 167 | 0.187 | 
O=C(c1ccccc1)N1C(=O)c2ccccc2S1(=O)=O | > 167 | > 0.875 |  | 
O=C(Cc1ccccc1)N1C(=O)c2ccccc2S1(=O)=O | > 167 | 3.4 |  | 
O=C(NCc1cccc2ccccc12)N1C(=O)c2ccccc2S1(=O)=O | > 167 | > 167 | 0.395 | 
O=C(c1ccccc1)N1Cc2ccccc2S1(=O)=O | > 167 | > 167 | > 167 | 
COc1cccc(CNC(=O)N2C(=O)c3ccccc3S2(=O)=O)c1 | > 167 | > 167 | 0.523 | IC50 [6]: 1.9 µM; Ratio IC50 (Homo sapiens [7]): > 25; Ratio IC50 (Homo sapiens [8]): > 25; Ratio IC50 (Homo sapiens [9]): > 25; Ratio IC50 (Homo sapiens [10]): > 25
O=C(NCc1cccs1)N1C(=O)c2ccccc2S1(=O)=O | > 167 | > 167 | 0.365 | 
O=C1NS(=O)(=O)c2ccccc21 [SACCHARIN] |  |  |  | AUC(0-t) at 12 h [11]: 14000 ng·h/mL; half-life at 12 h (in vivo [12]): 1.11 h; Tmax at 12 h (in vivo [13]): 0.25 h; Cmax at 12 h (in vivo [14]): 29900 ng/mL
CCCNC(=O)N1C(=O)c2ccccc2S1(=O)=O | > 167 | > 167 | 0.775 | IC50 [6]: > 500 µM
COc1ccccc1CNC(=O)N1C(=O)c2ccccc2S1(=O)=O | > 167 | > 167 | 1.12 | inhibition [15]: < 50%; IC50 [6]: 1.7 µM; inhibition [16]: < 50%; Ratio IC50 (Homo sapiens [7]): > 25; Ratio IC50 (Homo sapiens [8]): > 25; Ratio IC50 (Homo sapiens [9]): > 25; Ratio IC50 (Homo sapiens [10]): > 25; inhibition [17]: < 50%
O=C(CCc1ccccc1)N1C(=O)c2ccccc2S1(=O)=O | > 167 | 5.78 |  | 
CC(NC(=O)N1C(=O)c2ccccc2S1(=O)=O)c1ccccc1 (stereo not given) | > 167 | > 167 | 0.663 | IC50 [6]: 8.7 µM; Ratio IC50 (Homo sapiens [7]): > 25; Ratio IC50 (Homo sapiens [8]): > 25; Ratio IC50 (Homo sapiens [9]): > 25; Ratio IC50 (Homo sapiens [10]): 1.3
Cc1ccccc1CNC(=O)N1C(=O)c2ccccc2S1(=O)=O | > 167 | > 167 | 0.792 | IC50 [6]: 3.6 µM; Ratio IC50 (Homo sapiens [7]): > 25; Ratio IC50 (Homo sapiens [8]): > 25; Ratio IC50 (Homo sapiens [9]): > 25; Ratio IC50 (Homo sapiens [10]): 3.6
O=C(NCc1ccc(Br)cc1)N1C(=O)c2ccccc2S1(=O)=O |  |  | 0.187 | 
O=C(NCc1ccccc1Cl)N1C(=O)c2ccccc2S1(=O)=O | > 167 | > 167 | 0.42 | 
O=C(NCc1ccccc1Br)N1C(=O)c2ccccc2S1(=O)=O | > 167 | > 167 | 0.253 | 
